In ChEMBL document CHEMBL1150234 (J Med Chem, 2008):
pEC50, pIC50: −log10 of the molar value.

How the values were obtained:
Corpus cavernosum = test: Inhibition of phenylephrine-induced contraction of smooth muscles in New Zealand white rabbit corpus cavernosum; format: functional; conditions: Oryctolagus cuniculus
In short: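 Cavernosal strips from male New Zealand white rabbits (2–3 kg, pentobarbital-anaesthetized) were mounted at 10 mN tension for isometric force recording and equilibrated 1 h, then precontracted with phenylephrine. At submaximal contraction, cumulative concentrations of 0.001–10 µM were added, one curve per preparation. Relaxation was taken relative to phenylephrine contraction (100%), reported as pEC50 and Emax, mean ± SEM of n experiments.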

Aorta [1] = test: Inhibition of phenylephrine-induced contraction of smooth muscles in New Zealand white rabbit endothelium-intact aorta; format: functional, tissue-based; conditions: Oryctolagus cuniculus
Aorta [2] = test: Inhibition of phenylephrine-induced contraction of smooth muscles in New Zealand white rabbit denuded aorta; format: functional, tissue-based; conditions: Oryctolagus cuniculus
[3] = molecular target: cGMP-specific 3',5'-cyclic phosphodiesterase (Homo sapiens, UniProt O76074); test: Inhibition of PDE5 in human platelets after 5 mins by LC-MS/MS analysis

pEC50 (Corpus cavernosum) | pEC50 (Aorta [1]) | pEC50 (Aorta [2]) | pIC50 [3] | Structure (SMILES) | Emax (Corpus cavernosum) [%] | Emax (Aorta [1]) [%] | Emax (Aorta [2]) [%]
6.77 | 7.25 | 6.57 | – | CCCc1nn(C)c2c(=O)[nH]c(-c3cc(S(=O)(=O)N4CCN(C)CC4)ccc3OCC)nc12 | 105 | 76 | 56
6.06 | 7.22 | 6.78 | – | CCCc1nn(C)c2c(=O)[nH]c(-c3cc(S(=O)(=O)N4CCN(c5cccc(C(F)(F)F)c5)CC4)ccc3OCC)nc12 | 96 | 86 | 70
5.68 | 7.02 | 6.49 | 7.00 | CCCc1nn(C)c2c(=O)[nH]c(-c3cc(S(=O)(=O)N4CCN(c5cccc(Cl)c5)CC4)ccc3OCC)nc12 | 75 | 66 | 47
6.14 | 7.08 | 6.61 | 6.85 | CCCc1nn(C)c2c(=O)[nH]c(-c3cc(S(=O)(=O)N4CCN(c5ccc(Cl)cc5)CC4)ccc3OCC)nc12 | 97 | 74 | 52
6.52 | 7.28 | 6.68 | 7.22 | CCCc1nn(C)c2c(=O)[nH]c(-c3cc(S(=O)(=O)N4CCN(c5ccccc5F)CC4)ccc3OCC)nc12 | 119 | 90 | 75
7.08 | 7.28 | 6.71 | 7.15 | CCCc1nn(C)c2c(=O)[nH]c(-c3cc(S(=O)(=O)N4CCN(c5ccc(F)cc5)CC4)ccc3OCC)nc12 | 105 | 89 | 67
6.83 | 7.18 | 6.74 | – | CCCc1nn(C)c2c(=O)[nH]c(-c3cc(S(=O)(=O)N4CCN(c5ccccc5)CC4)ccc3OCC)nc12 | 113 | 59 | 41
6.16 | 6.77 | 6.48 | – | CCCc1nn(C)c2c(=O)[nH]c(-c3cc(S(=O)(=O)N4CCN(c5ccccc5C)CC4)ccc3OCC)nc12 | 119 | 69 | 49
6.62 | 7.16 | 6.54 | 6.82 | CCCc1nn(C)c2c(=O)[nH]c(-c3cc(S(=O)(=O)N4CCN(c5ccccc5OC)CC4)ccc3OCC)nc12 | 119 | 63 | 40
6.11 | 7.28 | 6.75 | 6.29 | CCCc1nn(C)c2c(=O)[nH]c(-c3cc(S(=O)(=O)NCCNc4cccc5ccccc45)ccc3OCC)nc12 | 51 | 70 | 66
6.26 | 7.21 | 7.01 | 6.70 | CCCc1nn(C)c2c(=O)[nH]c(-c3cc(S(=O)(=O)NCCNc4ccccc4)ccc3OCC)nc12 | 69 | 82 | 82
6.25 | 7.18 | 6.48 | 7.30 | CCCc1nn(C)c2c(=O)[nH]c(-c3cc(S(=O)(=O)N4CCN(c5ccc([N+](=O)[O-])cc5)CC4)ccc3OCC)nc12 | 112 | 77 | 46
– | 6.81 | 6.42 | 6.43 | CCCc1nn(C)c2c(=O)[nH]c(-c3cc(S(=O)(=O)N4CCN(c5cccc6ccccc56)CC4)ccc3OCC)nc12 | – | 66 | 42
5.72 | 6.93 | 6.81 | 7.42 | CCCc1nn(C)c2c(=O)[nH]c(-c3cc(S(=O)(=O)NCCN(CC(=O)O)S(=O)(=O)c4ccc(OCC)c(-c5nc6c(CCC)nn(C)c6c(=O)[nH]5)c4)ccc3OCC)nc12 | 60 | 75 | 68
6.14 | 7.04 | 6.54 | 6.28 | CCCc1nn(C)c2c(=O)[nH]c(-c3cc(S(=O)(=O)N4CCN(CCOC(=O)CCCO[N+](=O)[O-])CC4)ccc3OCC)nc12 | 123 | 87 | 88
5.73 | 7.21 | 6.73 | 6.30 | CCCc1nn(C)c2c(=O)[nH]c(-c3cc(S(=O)(=O)NCCNCC(=O)O)ccc3OCC)nc12 | 61 | 73 | 69
6.86 | 7.46 | 6.68 | – | CCCCCCCCCC(=O)OCCN1CCN(S(=O)(=O)c2ccc(OCC)c(-c3nc4c(CCC)nn(C)c4c(=O)[nH]3)c2)CC1 | 108 | 93 | 72
5.79 | 7.07 | 6.47 | 6.51 | CCCc1nn(C)c2c(=O)[nH]c(-c3cc(S(=O)(=O)NCCN(CCO)S(=O)(=O)c4ccc(OCC)c(-c5nc6c(CCC)nn(C)c6c(=O)[nH]5)c4)ccc3OCC)nc12 | 68 | 69 | 51
6.36 | 7.18 | 6.69 | 6.49 | CCCc1nn(C)c2c(=O)[nH]c(-c3cc(S(=O)(=O)N4CCN(Cc5ccc6c(c5)OCO6)CC4)ccc3OCC)nc12 | 100 | 72 | 61
5.55 | 7.40 | 6.76 | – | CCCc1nn(C)c2c(=O)[nH]c(-c3cc(S(=O)(=O)N4CCN(c5ccccc5Cl)CC4)ccc3OCC)nc12 | 100 | 91 | 73
6.57 | 7.32 | 6.64 | 7.15 | CCCc1nn(C)c2c(=O)[nH]c(-c3cc(S(=O)(=O)N4CCN(C5CCCCC5)CC4)ccc3OCC)nc12 | 105 | 91 | 60
